This note sets out measurements from ChEMBL document CHEMBL1125815, “2-Phenyl-3H-imidazo[4,5-b]pyridine-3-acetamides as non-benzodiazepine anticonvulsants and anxiolytics” (J Med Chem, 1991).

pIC50: −log10 of the molar value. Bounds are passed on as bounds.

For assay [1], the target named is GABA-A receptor; anion channel. The assay is described as follows: Displacement of [3H]flunitrazepam from GABA-A benzodiazepine receptor of rat cerebral cortex membrane. The class given is tissue-based. The method in brief: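 Rat cerebral cortex P2+P3 membranes (fresh tissue, two freeze-thaw-wash cycles to remove endogenous GABA), 0.4 mg protein. Incubated with 1 nM [3H]flunitrazepam and six concentrations (1 × 10^-5 – 1 × 10^-10 M) for 30 min at 4 °C. Filtered on GF/b filters and counted. […] IC50 from log-logit regression, mean of replicates.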

The species named for assay [2] is Mus musculus. The assay is described as follows: Anticonvulsant activity against pentylenetetrazole-induced clonic seizures in mice. The format is functional. The settings on record: Mus musculus; read-out: ED50. The method in brief:
(§1)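 Female adult ICR mice, groups of eight, given test compound ip (100 mg/kg screen) in 0.5% aqueous methylcellulose or vehicle. Challenged 30 min later with pentyletetrazole 80 mg/kg sc and scored for clonic seizures.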

Assay [3] concerns the target GABA-A receptor; anion channel. Description: Displacement of [3H]-diazepam from GABA-A benzodiazepine receptor of rat cerebral cortex membrane. The class given is tissue-based. The method in brief: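 Membranes skipped the freeze-thaw-wash cycles, so endogenous GABA was retained. Six concentrations (1 × 10^-5 – 1 × 10^-10 M), 30 min at 4 °C, glass-fiber filtration and scintillation counting. IC50 from log-logit regression.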

Assay [4] has as its system Mus musculus. Description: Compound was tested for anticonvulsant activity against pentylenetetrazole-induced clonic seizures in mice; conv = 'convulsant at 10 mg/kg'. The format is functional, organism-based. Also on record: dose 10 mg/kg. A digest of the protocol:
as §1

Assay [5] deals with Mus musculus. The assay is described as follows: Compound was tested for anticonvulsant activity against pentylenetetrazole-induced clonic seizures in mice on intraperitoneal administration. The format is functional. Conditions: ip. The method in brief: as §1
The species entered for assay [6] is Mus musculus. The assay is described as follows: Compound was tested for anticonvulsant activity against maximal electroshock-induced […] seizures in mice at 50mA, 200 ms. The class given is functional. On the technique in general: The maximal electroshock test induces tonic seizures with an electrical stimulus.
Assay [7] concerns Mus musculus. The assay is described as follows: Compound was tested for anticonvulsant activity against pentylenetetrazole-induced clonic seizures in mice at 80 mg/kg sc. The class given is functional. Conditions: route subcutaneous. The method in brief:
as §1

For assay [8], the system named is Mus musculus. The assay is described as follows: Anticonvulsant activity against picrotoxin-induced clonic seizures in mice at 3.2 mg/kg sc. The class given is functional. Conditions: route subcutaneous.
The test system of assay [9] is Mus musculus. The assay is described as follows: Compound was tested for anticonvulsant activity against bicuculline-induced clonic seizures in mice at 2.7 mg/kg sc. Conditions: route subcutaneous. The class given is functional.

By pIC50 is commonly meant the negative decadic logarithm of the IC50, by convention in mol/L. By ED50 is commonly meant the dose that gives a 50% effect, or the effect in half of the subjects.

With `O=C(Cn1c(-c2ccc(Cl)cc2)nc2cccnc21)N1CCCC1`, the pIC50 in assay [1] was 5.57. The ED50 in the assay listed under Mus musculus [2] came out at 17.9 mg/kg.
Take `CN(C)C(=O)Cn1c(-c2ccc(C(F)(F)F)cc2)nc2cccnc21`: in the assay filed under Mus musculus [2], the ED50 was found to be 3.2 mg/kg. In addition, the negative logarithm of the IC50 (pIC50) in assay [3] was 5.43.
In turn, `CCCN(C)C(=O)Cn1c(-c2ccc(Cl)cc2)nc2cccnc21` showed a pIC50 in [1] of 6.17. For the same compound, the 50% effective dose (ED50) in the assay filed under Mus musculus [2] was determined as 11.6 mg/kg.
`CN(C)C(=O)Cn1c(-c2ccc(Cl)cc2Cl)nc2cccnc21` had a negative-log IC50 (pIC50) in [1] of under 5.00. In addition, the 50% effective dose (ED50) result in the assay on Mus musculus [4] is “Convulsant”.
`CN(C)C(=O)Cn1c(-c2ccc(Cl)cc2)nc2ccc(Cl)nc21` showed a negative-log IC50 (pIC50) in assay [1] of 6.34. Further, the ED50 in the assay filed under Mus musculus [2] stood at 1.1 mg/kg.
As for `CCCCN(CCCC)C(=O)Cn1c(-c2ccc(Cl)cc2)nc2cccnc21`, the pIC50 in assay [1] is 6.05. The same compound showed a 50% effective dose (ED50) with Mus musculus [5] of 38 mg/kg.
The compound `CN(C)C(=O)Cn1c(Cc2ccc(Cl)cc2)nc2cccnc21` had a negative logarithm of the IC50 (pIC50) in assay [1] of under 5.00.
Regarding `CCCN(CCC)C(=O)Cn1c(-c2ccc(Cl)cc2)nc2ncccc21`, the pIC50 in [1] was under 5.00.
Turning to `C[C@H](C(=O)N(C)C)n1c(-c2ccc(Cl)cc2)nc2cccnc21`, the pIC50 in assay [1] was under 5.00. Also, in the assay filed under Mus musculus [2], the 50% effective dose (ED50) is 43.5 mg/kg.
For `Cc1ccc(-c2nc3cccnc3n2CC(=O)N(C)C)cc1`, in that order: 5.76 and 4.7 mg/kg.
In turn, `CN(C)C(=O)Cn1c(-c2ccc(Cl)cc2)nc2ccc(O)nc21` had a negative-log IC50 (pIC50) in assay [1] of 5.28.
In the case of `CCC1(C)CC(=O)NC1=O` (centres undefined) [ETHOSUXIMIDE], the ED50 in the assay filed under Mus musculus [6] is over 1000 mg/kg; in the assay with Mus musculus [7], 130 mg/kg.
Consider `CN(C)C(=O)Cn1c(-c2ccc(F)cc2)nc2cccnc21`, for which, in assay [1], the negative-log IC50 (pIC50) was under 5.00. Further, the ED50 in the assay filed under Mus musculus [2] turned out to be 40.5 mg/kg.
On to `CCCC(CCC)C(=O)O` [VALPROIC ACID], for which the median effective dose (ED50) stood at 272 mg/kg in the assay filed under Mus musculus [6] and 149 mg/kg in the assay with Mus musculus [7].
`CC(=O)NCCNC(=O)Cn1c(-c2ccc(Cl)cc2)nc2cccnc21`: the pIC50 in assay [1] is 5.14.
In assay [1], `CCCN(CCC)C(=O)Cn1c(-c2ccc(Cl)cc2)nc2cccnc21` had a negative-log IC50 (pIC50) of 6.42. Moreover, the ED50 in the assay listed under Mus musculus [2] worked out at 11 mg/kg.
`NC(=O)Cn1c(-c2cccc(Cl)c2)nc2cccnc21` gave a negative-log IC50 (pIC50) in assay [3] of over 5.00.
`CN(C)C(=O)Cn1c(-c2ccccc2)nc2cccnc21` had a pIC50 in assay [1] of under 5.00. In addition, in the assay filed under Mus musculus [2], the median effective dose (ED50) is 35 mg/kg.
Regarding `CCN(CC)C(=O)Cn1c(-c2ccc(Cl)cc2)nc2cccnc21`, the pIC50 in assay [1] was 5.74. In addition, the ED50 in the assay listed under Mus musculus [2] is 16 mg/kg.
As to `CCOC(=O)N1CCN(C(=O)Cn2c(-c3ccc(Cl)cc3)nc3cccnc32)CC1`, in [1], the negative-log IC50 (pIC50) was 5.29.
The compound `CN1CCN(C(=O)Cn2c(-c3ccc(Cl)cc3)nc3cccnc32)CC1` showed a pIC50 in assay [1] of under 5.00. In addition, in the assay on Mus musculus [5], the ED50 came to 100 mg/kg.
For `Cc1ccc2nc(-c3ccc(Cl)cc3)n(CC(=O)N(C)C)c2n1`, in assay [1], the pIC50 was 6.06. The median effective dose (ED50) in the assay listed under Mus musculus [2] was determined as 2.5 mg/kg.
`CN(C)C(=O)Cn1c(-c2ccc(Cl)cc2)nc2ccncc21` showed a negative logarithm of the IC50 (pIC50) in assay [1] of under 5.00.
In the case of `CN(C)C(=O)Cn1c(-c2ccc(Cl)cc2)nc2ccc[n+]([O-])c21`, in assay [1], the negative-log IC50 (pIC50) is under 5.00. The median effective dose (ED50) in the assay listed under Mus musculus [2] was 20 mg/kg.
In assay [1], `O=C(Cn1c(-c2ccc(Cl)cc2)nc2cccnc21)N1CCOCC1` gave a pIC50 of 5.39. In addition, in the assay listed under Mus musculus [2], the median effective dose (ED50) is 11.5 mg/kg.
On to `CCC1(c2ccccc2)C(=O)NC(=O)NC1=O` [PHENOBARBITAL], for which the ED50 in the assay on Mus musculus [8] turned out to be 27.5 mg/kg; in the assay filed under Mus musculus [6], 21.8 mg/kg; with Mus musculus [9], 37.7 mg/kg; in the assay on Mus musculus [7], 13.2 mg/kg.
As to `CN(C)C(=O)Cn1c(-c2ccc(Cl)cc2)nc2cc(Cl)cnc21`, the negative-log IC50 (pIC50) in [1] was under 5.00. For the same compound, in the assay filed under Mus musculus [2], the ED50 was 56.2 mg/kg.
`CN(C)C(=O)Cn1c(-c2ccc(Br)s2)nc2cccnc21` showed a pIC50 in assay [1] of 5.60. In the assay with Mus musculus [5], this compound yielded an ED50 of 100 mg/kg.
`CN(C)C(=O)Cn1c(-c2ccsc2)nc2cccnc21`: the pIC50 in assay [1] is under 5.00. Besides, in the assay listed under Mus musculus [2], the 50% effective dose (ED50) came out at 38 mg/kg.
The compound `CCCN(CCC)C(=O)Cn1c(-c2ccc(Cl)cc2)nc2ccccc21` gave a pIC50 in assay [1] of 5.57.
As to `CN(C)CCNC(=O)Cn1c(-c2ccc(Cl)cc2)nc2cccnc21`, in [1], the pIC50 was under 5.00. Besides, in the assay listed under Mus musculus [2], the ED50 came to 62 mg/kg.
Take `CCOC(=O)CCCNC(=O)Cn1c(-c2ccc(Cl)cc2)nc2cccnc21`: in assay [1], the negative-log IC50 (pIC50) was under 5.00. Also, in the assay filed under Mus musculus [2], the 50% effective dose (ED50) turned out to be 100 mg/kg.
Regarding `CNC(=O)Cn1c(-c2ccc(Cl)cc2)nc2cccnc21`, the pIC50 in assay [1] is 5.80. Further, in the assay listed under Mus musculus [2], the ED50 stood at 12.5 mg/kg.
In assay [1], `CC(=O)N1CCN(C(=O)Cn2c(-c3ccc(Cl)cc3)nc3cccnc32)CC1` had a pIC50 of 5.19. The compound also came in with an ED50 with Mus musculus [5] of 100 mg/kg.
The compound `CC(=O)Oc1ccc2nc(-c3ccc(Cl)cc3)n(CC(=O)N(C)C)c2n1` showed a negative logarithm of the IC50 (pIC50) in assay [1] of under 5.00. The median effective dose (ED50) in the assay listed under Mus musculus [2] was found to be 100 mg/kg.
